Test results reported in ChEMBL document CHEMBL1135587, “Discovery and structure-activity relationship of N-(ureidoalkyl)-benzyl-piperidines as potent small molecule CC chemokine receptor-3 (CCR3) antagonists” (J Med Chem, 2002).

molecular target: T1, C-C chemokine receptor type 3 (Homo sapiens, UniProt P51677); assay: Inhibitory activity against recombinant human Chemokine receptor type 3 (CCR3) expressed in chinese hamster ovary cells; format: cell-based, CHO
T1 sequence (P51677 whole entry): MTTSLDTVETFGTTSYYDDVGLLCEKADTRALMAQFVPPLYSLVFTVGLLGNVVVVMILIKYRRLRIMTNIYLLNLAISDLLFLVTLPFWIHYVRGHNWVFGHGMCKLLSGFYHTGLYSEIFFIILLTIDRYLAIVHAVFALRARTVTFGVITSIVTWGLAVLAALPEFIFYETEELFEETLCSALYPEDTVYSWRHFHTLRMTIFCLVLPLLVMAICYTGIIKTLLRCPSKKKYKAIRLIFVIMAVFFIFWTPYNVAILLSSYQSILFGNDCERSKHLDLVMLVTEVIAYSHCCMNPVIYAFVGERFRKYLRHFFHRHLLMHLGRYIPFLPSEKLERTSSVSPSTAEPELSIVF
Outline: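 CHO cells transfected with human CCR3, 5×10^5 per well, incubated 30 min at room temperature with 150 pM (final) 125I-labeled human eotaxin and compound. Binding buffer: RPMI 1640 with 0.5% BSA, 20 mM HEPES, 5 mM MgCl2. Filtration on protamine-treated filter plates, washed with binding buffer plus 0.5 M NaCl, filter counted. Nonspecific binding defined with 100 nM eotaxin. Percent inhibition taken against compound-free total binding. IC50 values are the mean of usually three determinations.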

Row | Compound | IC50
1 | O=C(NCC1CCCCC1)NCC(CCCN1CCC(O)(c2ccc(Cl)cc2)CC1)(c1ccccc1)c1ccccc1 | 2.4 µM
2 | O=C(NCc1ccccc1)Nc1ccccc1CN1CCC(Cc2ccccc2)CC1 | 3.4 µM
3 | O=C(NCC(CCCN1CCC(O)(c2ccc(Cl)cc2)CC1)(c1ccccc1)c1ccccc1)NC1CCN(Cc2ccccc2)CC1 | 1.62 µM
4 | O=C(Nc1cccc(CN2CCC(Cc3ccccc3)CC2)c1)NC1CCN(Cc2ccccc2)CC1 | 3.7 µM
5 | O=C(NCCN1CCCCC1)NCC(CCCN1CCC(O)(c2ccc(Cl)cc2)CC1)(c1ccccc1)c1ccccc1 | 2.2 µM
6 | COC(=O)N1CCC(NC(=O)NCC(CCCN2CCC(O)(c3ccc(Cl)cc3)CC2)(c2ccccc2)c2ccccc2)CC1 | 5.3 µM
7 | O=C(NCCCO)Nc1ccccc1CN1CCC(Cc2ccccc2)CC1 | 2.6 µM
8 | O=C(Nc1ccccc1)Nc1ccccc1CN1CCC(Cc2ccccc2)CC1 | 0.9 µM
9 | O=C(NCCc1ccc(F)cc1)Nc1ccccc1CN1CCN(Cc2ccccc2)CC1 | 9.2 µM
10 | O=C(NCC(CCCN1CCC(O)(c2ccc(Cl)cc2)CC1)(c1ccccc1)c1ccccc1)Nc1cccc(C(F)(F)F)c1 | 19.3 µM
11 | N#Cc1cccc(NC(=O)NCc2ccccc2CN2CCC(Cc3ccccc3)CC2)c1 | 2.8 µM
12 | Fc1ccc(CCCN2CCC3C(C2)c2cccc4c2N3CC4)cc1 (stereo not drawn) | 1 µM
13 | COc1cccc(NC(=O)NCc2ccccc2CN2CCC(Cc3ccccc3)CC2)c1 | 2.4 µM
14 | O=C(Nc1cc(F)ccc1F)Nc1ccccc1CN1CCC(c2ccccc2)CC1 | 11 µM
15 | O=C1CC2(CCc3ccccc32)C(=O)N1CC1CCN(CCc2ccccc2)CC1 (stereo not drawn) | 2 µM
16 | COc1ccc(NC(=O)NCc2ccccc2CN2CCC(Cc3ccccc3)CC2)cc1 | 1.3 µM
17 | c1ccc(CCCCN2CCN(Cc3ccccc3)CC2)cc1 | 8.4 µM
18 | O=C(NCCc1ccc(F)cc1)Nc1ccccc1CN1CCC(Cc2ccccc2)CC1 | 3.8 µM
19 | CC1C2=C(CC=CC2)C(=O)N1CC1CCN(CCc2ccccc2)CC1 (stereo not drawn) | 12 µM
20 | O=C(Nc1cccc(CN2CCC(Cc3ccccc3)CC2)c1)Nc1ccc2[nH]ncc2c1 | 0.62 µM
21 | O=C(NCC(c1ccccc1)c1ccccc1)Nc1ccccc1CN1CCC(C(=O)c2ccccc2)CC1 | 3.9 µM
22 | O=C(Nc1cc(F)ccc1F)Nc1ccccc1CN1CCC(C(=O)c2ccccc2)CC1 | 4.65 µM
23 | O=C(NCC(c1ccccc1)c1ccccc1)Nc1ccccc1CN1CCC(Cc2ccccc2)CC1 | 2.65 µM
24 | COC(=O)c1ccc(CN2CCC(Cc3ccccc3)CC2)c(NC(=O)Nc2cccc(OC)c2)c1 | 0.777 µM
25 | OC1(c2ccc(Cl)cc2)CCN(CCCCc2ccccc2)CC1 | 14.5 µM
26 | O=C(NCCCO)NC(Cc1ccccc1)c1ccccc1 (stereo not drawn) | 50 µM
27 | O=C(NCc1ccc2c(c1)OCO2)Nc1ccccc1CN1CCC(C(=O)c2ccccc2)CC1 | 7.35 µM
28 | O=C(NCc1ccc2c(c1)OCO2)Nc1ccccc1CN1CCC(Cc2ccccc2)CC1 | 1.75 µM

The next molecules have a lower IC50 than those just listed; values first:

Row | IC50 | Compound
29 | 0.009 µM | COC(=O)c1cccc(NC(=O)Nc2ccccc2)c1CN1CCC(Cc2ccc(F)cc2)CC1
30 | 0.014 µM | N#Cc1cccc(NC(=O)Nc2ccccc2CCN2CCC(Cc3ccc(F)cc3)CC2)c1
31 | 0.049 µM | N#Cc1cccc(NC(=O)Nc2ccccc2C(O)CN2CCC(Cc3ccccc3)CC2)c1 (stereo not drawn)
32 | 0.26 µM | O=C(Nc1ccc2[nH]ncc2c1)Nc1cc2c(cc1CN1CCC(Cc3ccccc3)CC1)OCO2
33 | 0.529 µM | N#Cc1cccc(NC(=O)Nc2c(CN3CCC(Cc4ccc(F)cc4)CC3)ccc3ccccc23)c1
34 | 0.31 µM | N#Cc1cccc(NC(=O)Nc2ccccc2CN2CCC(Cc3ccc(F)cc3)CC2)c1
35 | 0.085 µM | N#Cc1cccc(NC(=O)Nc2cc3c(cc2CN2CCC(Cc4ccc(F)cc4)CC2)OCO3)c1
36 | 0.14 µM | N#Cc1cccc(NC(=O)Nc2ccccc2CCN2CCC(Cc3ccccc3)CC2)c1
37 | 0.053 µM | O=C(Nc1ccccc1)Nc1cccc(CO)c1CN1CCC(Cc2ccc(F)cc2)CC1
38 | 0.021 µM | C[N+]1(Cc2cc(O)ccc2NC(=O)Nc2cccc(C#N)c2)CCC(Cc2ccccc2)CC1 (stereo not drawn)
39 | 0.011 µM | C[N+]1(Cc2cc3c(cc2NC(=O)Nc2cccc(C#N)c2)OCO3)CCC(Cc2ccccc2)CC1 (stereo not drawn)
40 | 0.024 µM | O=C(Nc1ccccc1)Nc1ccccc1C(O)CN1CCC(Cc2ccc(F)cc2)CC1 (stereo not drawn)
41 | 0.04 µM | CC(=O)c1cccc(NC(=O)Nc2cc3c(cc2CN2CCC(Cc4ccc(F)cc4)CC2)OCO3)c1
42 | 0.007 µM | COC(=O)c1cccc(NC(=O)Nc2cccc(C#N)c2)c1CN1CCC(Cc2ccc(F)cc2)CC1
43 | 0.228 µM | CC(=O)c1cccc(NC(=O)Nc2cc3c(cc2CN2CCC(Cc4ccccc4)CC2)OCO3)c1
44 | 0.011 µM | N#Cc1cccc(NC(=O)Nc2ccccc2C(O)CN2CCC(Cc3ccc(F)cc3)CC2)c1 (stereo not drawn)
45 | 0.003 µM | N#Cc1cccc(NC(=O)Nc2cccc(C(N)=O)c2CN2CCC(Cc3ccc(F)cc3)CC2)c1
46 | 0.067 µM | COC(=O)c1ccc(NC(=O)Nc2cccc(C#N)c2)c(CN2CCC(Cc3ccc(F)cc3)CC2)c1
47 | 0.237 µM | N#Cc1cccc(NC(=O)Nc2cc3c(cc2CN2CCC(Cc4ccccc4)CC2)OCO3)c1
48 | 0.042 µM | COC(=O)c1ccc(NC(=O)Nc2cccc(C(C)=O)c2)c(CN2CCC(Cc3ccc(F)cc3)CC2)c1

Row | IC50 | Compound
49 | 0.011 µM | COC(=O)c1cccc(NC(=O)Nc2cccc(OC)c2)c1CN1CCC(Cc2ccc(F)cc2)CC1
50 | 0.064 µM | COC(=O)c1ccc(NC(=O)Nc2cccc(OC)c2)c(CN2CCC(Cc3ccc(F)cc3)CC2)c1
51 | 0.021 µM | COc1cccc(NC(=O)Nc2ccccc2C(O)CN2CCC(Cc3ccc(F)cc3)CC2)c1 (stereo not drawn)
52 | 0.249 µM | O=C(Nc1ccccc1)Nc1ccccc1C(O)CN1CCC(Cc2ccccc2)CC1 (stereo not drawn)
53 | 0.141 µM | COc1cccc(NC(=O)Nc2cc3c(cc2CN2CCC(Cc4ccc(F)cc4)CC2)OCO3)c1
54 | 0.002 µM | C[N+]1(Cc2cc3c(cc2NC(=O)Nc2cccc(C#N)c2)OCO3)CCC(Cc2ccc(F)cc2)CC1 (stereo not drawn)
55 | 0.361 µM | O=C(Nc1ccccc1)Nc1ccccc1CN1CCC(Cc2ccc(F)cc2)CC1
56 | 0.035 µM | O=C(Nc1ccc(F)cc1)Nc1ccccc1CCN1CCC(Cc2ccc(F)cc2)CC1
57 | 0.45 µM | N#Cc1cccc(NC(=O)Nc2cccc(CN3CCC(Cc4ccccc4)CC3)c2)c1
58 | 0.277 µM | N#Cc1cccc(NC(=O)Nc2ccc(O)cc2CN2CCC(Cc3ccccc3)CC2)c1
59 | 0.008 µM | N#Cc1cccc(NC(=O)Nc2ccc(C(N)=O)cc2CN2CCC(Cc3ccc(F)cc3)CC2)c1
60 | 0.125 µM | CC(=O)c1cccc(NC(=O)Nc2ccccc2CN2CCC(Cc3ccc(F)cc3)CC2)c1
61 | 0.001 µM | CC(=O)c1cccc(NC(=O)Nc2cc3c(cc2C[N+]2(C)CCC(Cc4ccc(F)cc4)CC2)OCO3)c1 (stereo not drawn)
62 | 0.36 µM | COc1cccc(NC(=O)Nc2cc(CO)ccc2CN2CCC(Cc3ccccc3)CC2)c1
63 | 0.153 µM | O=C(Cc1ccc(F)cc1)Nc1ccccc1CCN1CCC(Cc2ccc(F)cc2)CC1
64 | 0.055 µM | N#Cc1cccc(NC(=O)Nc2ccc(CO)cc2CN2CCC(Cc3ccc(F)cc3)CC2)c1
65 | 0.114 µM | N#Cc1cccc(NC(=O)Nc2cc(CO)ccc2CN2CCC(Cc3ccccc3)CC2)c1
66 | 0.047 µM | COc1cccc(NC(=O)Nc2ccc(CO)cc2CN2CCC(Cc3ccc(F)cc3)CC2)c1
67 | 0.011 µM | COc1cccc(NC(=O)Nc2ccccc2CCN2CCC(Cc3ccc(F)cc3)CC2)c1
68 | 0.017 µM | O=C(Nc1ccccc1)Nc1cccc(C(=O)O)c1CN1CCC(Cc2ccc(F)cc2)CC1

molecular target: T2, C-C chemokine receptor type 1 (Homo sapiens, UniProt P32246); assay: Inhibitory activity against human Chemokine receptor type 1 expressed in chinese hamster ovary cells; format: cell-based, CHO
T2 sequence (P32246 whole entry): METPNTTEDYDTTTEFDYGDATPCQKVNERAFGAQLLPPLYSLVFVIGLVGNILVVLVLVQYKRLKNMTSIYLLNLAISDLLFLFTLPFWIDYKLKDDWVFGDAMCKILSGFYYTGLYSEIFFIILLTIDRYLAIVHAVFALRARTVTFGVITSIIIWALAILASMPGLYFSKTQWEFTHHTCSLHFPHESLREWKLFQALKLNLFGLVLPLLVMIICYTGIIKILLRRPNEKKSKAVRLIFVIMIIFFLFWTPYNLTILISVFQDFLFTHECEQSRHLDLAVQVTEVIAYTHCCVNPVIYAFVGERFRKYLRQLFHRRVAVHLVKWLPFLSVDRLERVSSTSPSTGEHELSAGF

Row | Compound | IC50
69 | O=C(NCC1CCCCC1)NCC(CCCN1CCC(O)(c2ccc(Cl)cc2)CC1)(c1ccccc1)c1ccccc1 | 0.125 µM
70 | O=C(NCc1ccccc1)Nc1ccccc1CN1CCC(Cc2ccccc2)CC1 | > 10 µM
71 | O=C(NCC(CCCN1CCC(O)(c2ccc(Cl)cc2)CC1)(c1ccccc1)c1ccccc1)NC1CCN(Cc2ccccc2)CC1 | 0.31 µM
72 | O=C(NCCN1CCCCC1)NCC(CCCN1CCC(O)(c2ccc(Cl)cc2)CC1)(c1ccccc1)c1ccccc1 | 0.36 µM
73 | COC(=O)N1CCC(NC(=O)NCC(CCCN2CCC(O)(c3ccc(Cl)cc3)CC2)(c2ccccc2)c2ccccc2)CC1 | 0.5 µM
74 | O=C(NCCCO)Nc1ccccc1CN1CCC(Cc2ccccc2)CC1 | > 10 µM
75 | O=C(Nc1ccccc1)Nc1ccccc1CN1CCC(Cc2ccccc2)CC1 | > 10 µM
76 | O=C(NCC(CCCN1CCC(O)(c2ccc(Cl)cc2)CC1)(c1ccccc1)c1ccccc1)Nc1cccc(C(F)(F)F)c1 | 1.41 µM

More lines, now with the values ahead:

Row | IC50 | Compound
77 | > 10 µM | N#Cc1cccc(NC(=O)Nc2ccccc2C(O)CN2CCC(Cc3ccccc3)CC2)c1 (stereo not drawn)
78 | > 10 µM | N#Cc1cccc(NC(=O)Nc2ccccc2CCN2CCC(Cc3ccccc3)CC2)c1
